Reference: ChEMBL document CHEMBL1144528, “Synthesis of 8-thiabicyclo[3.2.1]octanes and their binding affinity for the dopamine and serotonin transporters” (Bioorg Med Chem, 2007)

How the values were obtained:
[1] = organism: Macaca mulatta; assay: Selectivity for rhesus monkey DAT over rhesus monkey SERT
In short: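 Ratio of SERT IC50 ([3H]citalopram binding) to DAT IC50 ([3H]WIN35,428 binding), both measured in monkey caudate-putamen membranes.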

[2] = biological target: Transporter (Macaca mulatta, UniProt Q7JHP9); assay: Displacement of [3H]WIN-35428 from DAT in rhesus monkey caudate-putamen; assay type: tissue-based
In short: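 Rhesus or cynomolgus caudate-putamen membranes (4 mg original wet weight/mL) in 50 mM Tris·HCl pH 7.4, 100 mM NaCl. Incubated 2 h at 0-4 °C with 0.3 nM [3H]WIN35,428 and a range of drug concentrations. Filtered on 0.1% BSA-soaked glass fibre filters and scintillation counted. Nonspecific binding defined with 30 μM (-)-cocaine. IC50 is the mean of ≥2 experiments in different brains, each in triplicate.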

[3] = biological target: Sodium-dependent serotonin transporter (Macaca mulatta, UniProt Q9MYX0); assay: Displacement of [3H]citalopram from SERT in rhesus monkey caudate-putamen; assay type: tissue-based
In short: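 Caudate-putamen membranes from rhesus or cynomolgus monkey (4 mg original wet weight/mL) in 50 mM Tris·HCl pH 7.4 with 100 mM NaCl. Incubated with 1 nM [3H]citalopram and a range of test drug concentrations for 2 h at 0-4 °C. Filtered over glass fibre filters pre-soaked in 0.1% polyethyleneimine, then scintillation counted. IC50 is the mean of ≥2 independent experiments in different brains, each in triplicate.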

Sequence of Transporter (Q7JHP9 whole entry): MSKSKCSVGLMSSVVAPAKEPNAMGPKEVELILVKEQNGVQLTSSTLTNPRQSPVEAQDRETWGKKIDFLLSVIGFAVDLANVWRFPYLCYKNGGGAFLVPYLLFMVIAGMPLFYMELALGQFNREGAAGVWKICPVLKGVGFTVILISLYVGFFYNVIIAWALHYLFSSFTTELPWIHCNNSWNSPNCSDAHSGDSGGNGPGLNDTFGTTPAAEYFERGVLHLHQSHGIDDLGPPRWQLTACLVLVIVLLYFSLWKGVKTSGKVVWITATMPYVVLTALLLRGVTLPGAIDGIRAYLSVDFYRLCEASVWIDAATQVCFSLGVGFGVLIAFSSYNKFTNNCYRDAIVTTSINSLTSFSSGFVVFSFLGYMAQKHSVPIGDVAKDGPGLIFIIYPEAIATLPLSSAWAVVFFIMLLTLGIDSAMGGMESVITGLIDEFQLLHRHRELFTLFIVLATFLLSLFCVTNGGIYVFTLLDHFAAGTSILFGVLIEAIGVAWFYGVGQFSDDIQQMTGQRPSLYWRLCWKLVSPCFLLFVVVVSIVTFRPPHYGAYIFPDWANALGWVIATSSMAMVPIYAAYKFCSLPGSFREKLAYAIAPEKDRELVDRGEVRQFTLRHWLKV
Sequence of Sodium-dependent serotonin transporter (Q9MYX0 whole entry): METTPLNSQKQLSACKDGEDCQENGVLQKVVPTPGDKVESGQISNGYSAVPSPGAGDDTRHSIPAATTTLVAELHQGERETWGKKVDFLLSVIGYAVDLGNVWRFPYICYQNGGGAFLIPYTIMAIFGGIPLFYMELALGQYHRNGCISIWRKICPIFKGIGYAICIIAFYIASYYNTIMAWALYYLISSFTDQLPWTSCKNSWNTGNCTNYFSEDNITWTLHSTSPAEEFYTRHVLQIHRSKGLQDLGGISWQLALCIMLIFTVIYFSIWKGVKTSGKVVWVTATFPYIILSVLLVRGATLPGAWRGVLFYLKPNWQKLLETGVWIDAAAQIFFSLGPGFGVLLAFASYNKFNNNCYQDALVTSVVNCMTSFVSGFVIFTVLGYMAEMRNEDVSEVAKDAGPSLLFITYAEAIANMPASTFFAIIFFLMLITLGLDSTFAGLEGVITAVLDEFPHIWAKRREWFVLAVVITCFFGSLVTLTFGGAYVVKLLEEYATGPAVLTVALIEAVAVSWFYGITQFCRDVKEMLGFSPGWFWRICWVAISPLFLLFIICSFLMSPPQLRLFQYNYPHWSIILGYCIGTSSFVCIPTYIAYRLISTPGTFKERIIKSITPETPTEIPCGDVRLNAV

Row | SMILES | Ratio IC50 [1] | IC50 [2] [nM] | IC50 [3] [nM]
1 | COC(=O)[C@@H]1C2CCC(C[C@H]1c1ccc(F)c(F)c1)S2 (stereo partly specified) | 88 | 11.3 | 1000
2 | COC(=O)C1=C(c2ccc(Cl)c(Cl)c2)CC2CCC1S2 (stereo unspecified) | > 800 | 4.5 | > 3000
3 | COC(=O)[C@@H]1[C@H]2CCC(C[C@H]1c1ccc(Cl)c(Cl)c1)N2C | 68 | 0.4 | 27
4 | COC(=O)[C@@H]1C2CCC(C[C@H]1c1ccc(F)cc1)S2 (stereo partly specified) | > 186 | 59 | > 11000
5 | COC(=O)C1=C(c2ccc(F)cc2)CC2CCC1S2 (stereo unspecified) | > 127 | 220 | > 30000
6 | COC(=O)C1=C(c2ccc(Cl)c(Cl)c2)CC2CC[C@@H]1N2C | 4 | 490 | 1900
7 | COC(=O)[C@@H]1C2CCC(C[C@H]1c1ccc(Br)cc1)[S+]2[O-] (stereo partly specified) | > 1710 | 14 | > 24000
8 | COC(=O)C1=C(c2ccc(Cl)c(Cl)c2)CC2CC[C@@H]1S2 | 800 | 5 | 4000
9 | COC(=O)[C@@H]1[C@H]2CCC(C[C@H]1c1ccc(Cl)c(Cl)c1)S2 | 8 | 4.9 | 39
10 | COC(=O)[C@H]1[C@@H](c2ccc(Cl)c(Cl)c2)CC2CC[C@H]1S2 | 1.5 | 2 | 3
11 | COC(=O)[C@@H]1C2CCC(C[C@@H]1c1ccc(F)cc1)S2 (stereo partly specified) | 13 | 38 | 494
12 | COC(=O)C1=C(c2ccc(Cl)cc2)CC2CCC1S2 (stereo unspecified) | > 770 | 13 | > 10000
13 | COC(=O)C1=C(c2ccc(Cl)c(Cl)c2)CC2CC[C@H]1O2 | 460 | 4.6 | 2120
14 | COC(=O)C1=C(c2ccc(Cl)c(Cl)c2)CC2C[C@@H](O)[C@@H]1N2C | – | 265 | 1590
15 | COC(=O)[C@@H]1C2CCC(C2)C[C@H]1c1ccc(Cl)c(Cl)c1 (stereo partly specified) | 13 | 13 | 166
16 | COC(=O)C1=C(c2ccccc2)CC2CCC1S2 (stereo unspecified) | > 11 | 910 | > 10000
17 | COC(=O)C1=C(c2ccc(F)c(Cl)c2)CC2CCC1S2 (stereo unspecified) | > 789 | 7.6 | > 6000
18 | COC(=O)C1=C(c2ccc(I)cc2)CC2CCC1S2 (stereo unspecified) | > 1300 | 6.7 | > 8000
19 | COC(=O)C1=C(c2ccc(Cl)c(Cl)c2)CC2CCC1O2 (stereo unspecified) | 600 | 10 | 6000
20 | COC(=O)C1=C(c2ccc(Cl)c(Cl)c2)CC2CC[C@@H]1O2 | 805 | 58 | 46700
21 | COC(=O)[C@@H]1C2CCC(C[C@@H]1c1ccc(Cl)cc1)S2 (stereo partly specified) | 3.4 | 9.6 | 33
22 | COC(=O)[C@@H]1C2CCC(C[C@@H]1c1ccc(Cl)c(Cl)c1)[S+]2[O-] (stereo partly specified) | 23 | 5.3 | 120
23 | COC(=O)[C@@H]1[C@@H]2CCC(C[C@@H]1c1ccc(Cl)c(Cl)c1)O2 | 1.2 | 47 | 58
24 | COC(=O)[C@@H]1[C@@H]2CCC(C[C@H]1c1ccc(Cl)c(Cl)c1)S2 | 14 | 10 | 139
25 | COC(=O)[C@@H]1C2CCC(C[C@@H]1c1ccc(F)c(F)c1)S2 (stereo partly specified) | 7 | 32 | 235
26 | COC(=O)[C@@H]1C2CCC(C[C@H]1c1ccc(Cl)c(F)c1)[S+]2[O-] (stereo partly specified) | > 824 | 17 | > 14000

Row | SMILES | Ratio IC50 [1] | IC50 [2] [nM] | IC50 [3] [nM]
27 | COC(=O)[C@@H]1[C@H]2CCC(C[C@H]1c1ccc(Cl)c(Cl)c1)O2 | 13 | 2.3 | 31
28 | COC(=O)[C@@H]1[C@H]2[C@H](O)CC(C[C@H]1c1ccc(Cl)c(Cl)c1)N2C | 1610 | 0.76 | 1220
29 | COC(=O)[C@H]1[C@@H](c2ccc(Cl)c(Cl)c2)CC2CC[C@H]1O2 | 1.4 | 3.3 | 4.7
30 | COC(=O)C1=C(c2ccc(Cl)c(Cl)c2)CC2CC[C@H]1S2 | 1040 | 2.5 | 2600
31 | COC(=O)[C@@H]1C2CCC(C[C@H]1c1ccc3ccccc3c1)S2 (stereo partly specified) | 4.5 | 8 | 36
32 | COC(=O)[C@@H]1C2CCC(C[C@@H]1c1ccc(Cl)c(Cl)c1)S2 (stereo partly specified) | 1.5 | 5.7 | 8
33 | COC(=O)C1=C(c2ccc3ccccc3c2)CC2CCC1S2 (stereo unspecified) | > 163 | 8 | > 1000
34 | COC(=O)[C@@H]1C2CCC(C[C@@H]1c1ccc(Br)cc1)S2 (stereo partly specified) | 2.3 | 6 | 14
35 | COC(=O)[C@@H]1[C@@H]2CCC(C[C@H]1c1ccc(Cl)c(Cl)c1)O2 | 51 | 56 | 2860
36 | COC(=O)[C@@H]1[C@@H]2[C@H](O)CC(C[C@@H]1c1ccc(Cl)c(Cl)c1)N2C | 0.05 | 2690 | 139
37 | COC(=O)C1=C(c2ccccc2)CC2CCC1[S+]2[O-] (stereo unspecified) | > 1.6 | 6000 | > 10000
38 | COC(=O)C1=C(c2ccc(F)c(F)c2)CC2CCC1S2 (stereo unspecified) | > 133 | 75 | > 10000
39 | COC(=O)[C@@H]1C2CCC(C[C@H]1c1ccccc1)S2 (stereo partly specified) | > 57 | 140 | > 8000
40 | COC(=O)[C@@H]1C2CCC(C[C@H]1c1ccccc1)[S+]2[O-] (stereo partly specified) | 100 | 1000 | 100000
41 | COC(=O)[C@@H]1C2CCC(C[C@@H]1c1ccc(Cl)c(F)c1)S2 (stereo partly specified) | 3 | 6 | 17
42 | COC(=O)[C@@H]1C2CCC(C[C@H]1c1ccc(Cl)c(Cl)c1)[S+]2[O-] (stereo partly specified) | > 346 | 7.8 | > 3000
43 | COC(=O)[C@@H]1C2CCC(C[C@@H]1c1ccccc1)S2 (stereo partly specified) | > 29 | 117 | > 3000
44 | COC(=O)[C@@H]1[C@@H]2[C@H](O)CC(C[C@H]1c1ccc(Cl)c(Cl)c1)N2C | 11 | 482 | 5300
45 | COC(=O)[C@@H]1C2CCC(C[C@@H]1c1ccc(Cl)c(Cl)c1)O2 (stereo partly specified) | 2 | 3.3 | 6.5
46 | COC(=O)[C@@H]1C2CCC(C[C@@H]1c1ccc(Cl)c(F)c1)[S+]2[O-] (stereo partly specified) | > 286 | 14 | > 4000
47 | COC(=O)[C@@H]1C2CCC(C[C@H]1c1ccc(I)cc1)S2 (stereo partly specified) | 8 | 9 | 70
48 | COC(=O)[C@@H]1C2CCC(C[C@@H]1c1ccc3ccccc3c1)S2 (stereo partly specified) | 0.8 | 16 | 13
49 | COC(=O)[C@@H]1C2CCC(C2)C[C@@H]1c1ccc(Cl)c(Cl)c1 (stereo partly specified) | 3.4 | 9.6 | 33
50 | COC(=O)C1=C(c2ccc(Cl)c(Cl)c2)CC2C[C@@H](O)[C@H]1N2C | – | 7.4 | 5370
51 | COC(=O)C1=C(c2ccc(Cl)c(Cl)c2)CC2CC[C@H]1N2C | 723 | 1.2 | 867
